The source of these data is publication PMC4391825 (Chembiochem : a European journal of chemical biology, 2014).

Common to all, as to assay type: biochemical
Assay [1] deals with T1, SaPanK (Staphylococcus aureus, UniProt Q8NVG0).
T1 sequence (Q8NVG0 1-267): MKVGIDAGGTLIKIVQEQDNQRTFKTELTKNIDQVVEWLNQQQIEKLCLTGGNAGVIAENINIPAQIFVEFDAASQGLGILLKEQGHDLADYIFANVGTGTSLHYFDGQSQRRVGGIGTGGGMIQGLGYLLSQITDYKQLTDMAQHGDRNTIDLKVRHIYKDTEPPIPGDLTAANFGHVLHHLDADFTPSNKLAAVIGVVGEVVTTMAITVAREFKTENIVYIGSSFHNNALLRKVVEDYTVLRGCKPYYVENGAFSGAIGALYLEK
The assay can be described thus: RP-HPLC of stepwise conversion to […]a. Particulars: ATP, MgCl2; 100 mM Tris-HCl pH 7.60, 25 °C (large-scale mixture).

In assay [2] the target is T1, SaPanK. The assay can be described thus: RP-HPLC of stepwise conversion to […]b. Particulars: ATP, MgCl2; 100 mM Tris-HCl pH 7.60, 25 °C (large-scale mixture).
The next assay addresses T2, PhaECAv (Allochromatium vinosum, UniProt P45370).
T2 sequence (P45370 1-355): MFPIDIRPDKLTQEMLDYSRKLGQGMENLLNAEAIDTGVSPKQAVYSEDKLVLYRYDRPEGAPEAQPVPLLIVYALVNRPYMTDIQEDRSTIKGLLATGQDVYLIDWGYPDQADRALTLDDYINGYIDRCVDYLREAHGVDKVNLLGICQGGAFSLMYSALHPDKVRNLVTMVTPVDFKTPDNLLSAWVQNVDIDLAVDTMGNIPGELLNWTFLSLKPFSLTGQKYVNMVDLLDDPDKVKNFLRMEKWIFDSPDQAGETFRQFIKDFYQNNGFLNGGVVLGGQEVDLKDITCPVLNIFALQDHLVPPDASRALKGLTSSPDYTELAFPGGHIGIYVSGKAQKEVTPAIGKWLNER
T2 sequence (P45372 1-357 partner): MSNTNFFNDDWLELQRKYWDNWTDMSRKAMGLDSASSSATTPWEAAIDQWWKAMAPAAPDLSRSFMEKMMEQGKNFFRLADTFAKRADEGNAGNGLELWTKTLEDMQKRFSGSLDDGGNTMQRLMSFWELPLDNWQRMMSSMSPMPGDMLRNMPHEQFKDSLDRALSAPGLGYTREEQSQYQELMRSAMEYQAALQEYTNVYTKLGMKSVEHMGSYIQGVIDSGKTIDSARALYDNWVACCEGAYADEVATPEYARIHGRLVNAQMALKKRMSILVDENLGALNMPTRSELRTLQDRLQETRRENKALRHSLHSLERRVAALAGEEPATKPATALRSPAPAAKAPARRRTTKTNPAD
The assay can be described thus: continuous DTNB assay of CoA release, SigmaPlot fit. In a few lines: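 Purified wild-type PhaECAv at 5.80 nM, assayed at 30 °C in 100 mM KPi (pH 7.80) with 0.30 mM DTNB, 2 mg/mL BSA, HBCoA 0.025 to 1.60 mM, and test compound at varied concentrations. CoA release followed as A412 (ε 13.7 mM−1cm−1). Rates were taken from the initial fast-phase slope, in duplicate, and fitted to Michaelis-Menten inhibition models; Lineweaver-Burk plots assigned the mode.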

Molecules are shown by their SMILES.

`CCCC(=O)O[C@H](C)CC(=O)O[C@H](C)CC(=O)CCCNC(=O)CCNC(=O)[C@H](O)C(C)(C)CO` [17a, (R)-((R)-7-(3-((R)-2,4-dihydroxy-3,3-dimethylbutanamido)propanamido)-4-oxoheptan-2-yl) 3-(butyryloxy)butanoate]: at SaPanK [1], the “RP-HPLC of stepwise conversion to 24a” value was “with sequential additions of SaPanK, EcCoaD, and EcCoaE, the resulting products were eluted faster”.
As for `CCCC(=O)O[C@H](C)CC(=O)O[C@H](C)CC(=O)O[C@H](C)CC(=O)CCCNC(=O)CCNC(=O)[C@H](O)C(C)(C)CO` [17b, (R)-((R)-7-(3-((R)-2,4-dihydroxy-3,3-dimethylbutanamido)propanamido)-4-oxoheptan-2-yl) 3-((R)-3-(butyryloxy)butanoyloxy)butanoate], the “RP-HPLC of stepwise conversion to 24b” value at SaPanK [2] is “with sequential additions of SaPanK, EcCoaD, and EcCoaE, the resulting products were eluted faster”.
In the case of `CCCC(=O)O[C@H](C)CC(=O)O[C@H](C)CC(=O)CCCNC(=O)CCNC(=O)[C@H](O)C(C)(C)COP(=O)(O)OP(=O)(O)OC[C@H]1O[C@@H](n2cnc3c(N)ncnc32)[C@H](O)[C@@H]1OP(=O)(O)O` [26a, sT-CH2-CoA], the inhibition constant Ki (usually a measure of affinity in units of concentration, obtained from inhibition or displacement) on PhaECAv was 600 ± 30 µM.
Same read-out and setting: for `CCCC(=O)O[C@H](C)CC(=O)O[C@H](C)CC(=O)O[C@H](C)CC(=O)CCCNC(=O)CCNC(=O)[C@H](O)C(C)(C)COP(=O)(O)OP(=O)(O)OC[C@H]1O[C@@H](n2cnc3c(N)ncnc32)[C@H](O)[C@@H]1OP(=O)(O)O` [26b, sTet-CH2-CoA] the value was 500 ± 30 µM; for `CCCC(=O)O[C@H](C)CC(=O)O[C@H](C)CC=O` [compound 29, sT-aldehyde], 3130 ± 470 µM.
